Assay results from different studies.
Protocols differ between the studies behind these lines.

O=C(Nc1ccc2c(c1)B(O)OC2)c1cccc(OCc2c(Cl)cccc2Cl)c1
Papp (PAMPA; 200 µM; 5 h; pH 7.4): 0.91 ×10⁻⁶ cm/s

CNC(=O)[C@@H](NC(=O)c1cc(OCC2(C)COC2)c(C2CC2)cn1)C(C)(C)C
Papp (PAMPA): 5.17 ×10⁻⁶ cm/s

COc1ccc(C[C@@H]2NC(=O)[C@@H](CC(C)C)NC(=O)CNC(=O)[C@H](CC(C)C)NC(=O)[C@@H](CC(C)C)NC(=O)[C@H]3CCCN3C2=O)cc1
Papp (PAMPA; 10 µM; 7 h): 9.1 ×10⁻⁶ cm/s

Cn1c(=O)c2c(ncn2C)n(C)c1=O
Papp (PAMPA; 200 µM; 5 h; pH 7.4): 11.7 ×10⁻⁶ cm/s

CC[C@H](C)[C@@H]1NC(=O)[C@H](CC(C)C)NC(=O)[C@@H](CC(C)C)NC(=O)[C@H]2CCCN2C(=O)[C@H](Cc2ccc(OC)cc2)NC(=O)[C@@H](CC(C)C)NC1=O
Papp (PAMPA; 10 µM; 7 h): 11.9 ×10⁻⁶ cm/s

CC[C@@H](C)[C@@H]1NC(=O)[C@@H](Cc2ccc(Cl)cc2)NC(=O)CN(C)C(=O)[C@H]([C@H](C)CC)NC(=O)[C@@H](Cc2ccc(Cl)cc2)NC(=O)CN(C)C1=O
Papp (PAMPA): 33 ×10⁻⁶ cm/s

CC(NC(C)(C)C)C(=O)c1cccc(Cl)c1 (stereo not drawn)
Papp (PAMPA-BBB; 1 µM; 18 h): 16 ×10⁻⁶ cm/s

O=S(=O)(Nc1ccc2c(c1)B(O)OC2)c1ccc(Cl)cc1
Papp (PAMPA; 200 µM; 5 h; pH 7.4): 1.7 ×10⁻⁶ cm/s

CC[C@@H](C)[C@@H]1NC(=O)[C@@H](Cc2ccc(OC)cc2)NC(=O)CN(C)C(=O)[C@H]([C@H](C)CC)NC(=O)[C@@H](Cc2ccc(OC)cc2)NC(=O)CN(C)C1=O
Papp (PAMPA): 29 ×10⁻⁶ cm/s

NC(=O)[C@@H]1CC(F)(F)CN1C(=O)c1ccc(N2CC(F)(F)C2)c(OCC2CC2)n1
Papp (PAMPA): 5.23 ×10⁻⁶ cm/s

O=c1cc(-c2ccccc2)oc2c(O)c(O)ccc12
Papp (PAMPA-BBB; 1 µM; 18 h): 6.32 ×10⁻⁶ cm/s

O=C(Nc1ccc2c(c1)B(O)OC2)c1ccccc1OCc1ccccc1
Papp (PAMPA; 200 µM; 5 h; pH 7.4): 1.2 ×10⁻⁶ cm/s

CN1CCN(C(c2ccc(Cl)cc2)c2ccc(Cl)cc2)CC1
Papp (PAMPA): 1020 ×10⁻⁶ cm/s

O=C(Nc1ccc2c(c1)B(O)OC2)c1cccc(OCc2ccccc2)c1
Papp (PAMPA; 200 µM; 5 h; pH 7.4): 0.14 ×10⁻⁶ cm/s

COCCOCCOc1c(OC)cc2cc(C(=O)N3C[C@@H](CCl)c4c3cc(O)c3[nH]c(C(=O)OC)cc43)[nH]c2c1OC
Papp (PAMPA; 1 µM; 5 h; pH 7.4): 3.6 ×10⁻⁶ cm/s
